# Reference: ChEMBL document CHEMBL4028901, “Novel Antitubercular 6-Dialkylaminopyrimidine Carboxamides from Phenotypic Whole-Cell High Throughput Screening of a SoftFocus Library: Structure-Activity Relationship and Target Identification Studies” (J Med Chem, 2017)
# Assays:
# [1] = tested on: Mycobacterium tuberculosis; assay: Antibacterial activity against Mycobacterium tuberculosis H37RvMA grown in 7H9/ADC medium measured 7 to 14 days post inoculation by broth microdilution method; type: functional
# [2] = tested on: Mycobacterium tuberculosis; assay: Antibacterial activity against Mycobacterium tuberculosis H37RvMA grown in GAST/Fe medium measured 7 to 14 days post inoculation by broth microdilution method; type: functional
# Method in brief: (§1)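 H37RvMa grown to OD600 0.6–0.7, diluted 1:100 in GAST/Fe. Compounds two-fold serially diluted from a top concentration of 640 μM, in duplicate. Incubated at 37 °C with humidification.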
# Vero = assay: Cytotoxicity against African green monkey Vero cells assessed as reduction in cell viability by MTT assay; type: cell-based; settings: Chlorocebus sabaeus
# Method in brief: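 MTT assay in Vero cells, samples in triplicate on one occasion. Stocks at 20 mg/mL in DMSO, diluted in complete medium as 10-fold serial dilutions over 6 concentrations. Emetine used as reference. IC50 derived by non-linear dose-response curve fitting.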
# [3] = Kinetic solubility of the compound in fasted-state simulated intestinal fluid at 10 to 220 uM at pH 6.5 after 2 hrs by shake flask method; type: physicochemical; settings: read-out: Kinetic_solubility
# Method in brief: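 Miniaturised shake flask. 10 mM DMSO stocks spiked 1:50 into duplicate FaSSIF (pH 6.5), 2% final DMSO. Shaken 2 h at 25 °C, filtered, analysed by HPLC-DAD against calibration standards (10–220 μM).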
# [4] = Lipophilicity, log P of the compound at 100 uM at pH 7.4 after 3 hrs by shake-flask method; type: physicochemical; settings: buffer
# Method in brief: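 Shake-flask method run in triplicate. A 10 mM stock was spiked into a 1:1 mixture of phosphate buffer (pH 7.4) and n-octanol, then shaken at 1500 rpm on an orbital shaker for 3 h at room temperature.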
# [5] = Kinetic solubility of the compound in pH 7.4 solution at 10 to 220 uM after 2 hrs by shake flask method; type: physicochemical; settings: buffer, pH 7.4, 2 h, 220 µM
# Liver [6] = assay: Metabolic stability in rat liver microsomes assessed as compound remaining at 0.1 uM after 30 mins by LC-MS/MS analysis; type: ADME, microsome; settings: 0.5 h
# Method in brief: (§2)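 Compound at 0.1 μM incubated in duplicate with mouse, rat or pooled human liver microsomes (0.4 mg/mL) at 37 °C. Run with and without 1 mM NADPH, sampled at predetermined time points.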
# Plasma = assay: Fraction unbound in human plasma at 5 uM pre-incubated for 1 hr by ultra-centrifugation and LC-MS/MS method; type: ADME, cell-free
# Method in brief: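 Pooled human plasma spiked to 5 μM and pre-incubated 1 h at 37 °C. Duplicate aliquots ultracentrifuged 4 h at 37 °C; an unspun aliquot served as the total sample. Analyte measured by LC-MS/MS.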
# Liver [7] = assay: Metabolic stability in human liver microsomes assessed as compound remaining at 0.1 uM after 30 mins by LC-MS/MS analysis; type: ADME, microsome; settings: 0.5 h; method in brief: as §2
# Liver [8] = assay: Metabolic stability in mouse liver microsomes assessed as compound remaining at 0.1 uM after 30 mins by LC-MS/MS analysis; type: ADME, microsome; settings: 0.5 h; method in brief: as §2
# Mus musculus [9] = assay: Apparent elimination half life in C57/BL6 mouse at 20 mg/kg, po measured up to 24 hrs post dose by LC-MS/MS analysis; type: ADME, organism-based; settings: in vivo
# Method in brief: (§3)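 Male mice, 3 per route, not fasted, free access to water. Oral dose given as aqueous suspension in 0.5% (w/v) hydroxypropyl methylcellulose with 0.4% (v/v) Tween 80. Blood drawn into heparinised tubes at 0.5, 1, 3, 5, 8, 12 and 24 h, kept below -15 °C, protein-precipitated with ice-cold acetonitrile. Quantified by LC-MS/MS against standards made in drug-free mouse blood.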
# Mus musculus [10] = assay: Cmax in C57/BL6 mouse at 20 mg/kg, po measured up to 24 hrs post dose by LC-MS/MS analysis; type: ADME, organism-based; set-up: dose 20 mg/kg, route oral; settings: in vivo; method in brief: as §3
# Mus musculus [11] = assay: Tmax in C57/BL6 mouse at 20 mg/kg, po measured up to 24 hrs post dose by LC-MS/MS analysis; type: ADME, organism-based; settings: in vivo; method in brief: as §3
# Mus musculus [12] = assay: AUC (0 to infinity) in C57/BL6 mouse at 20 mg/kg, po measured up to 24 hrs post dose by LC-MS/MS analysis; type: ADME, organism-based; set-up: dose 20 mg/kg, route oral, time infinity; settings: in vivo; method in brief: as §3
# Mus musculus [13] = assay: Oral bioavailability in C57/BL6 mouse at 20 mg/kg measured up to 24 hrs post dose by LC-MS/MS analysis; type: ADME, organism-based; settings: in vivo; method in brief: as §3
# Mus musculus [14] = assay: Apparent elimination half life in C57/BL6 mouse at 5 mg/kg, iv measured up to 24 hrs post dose by LC-MS/MS analysis; type: ADME, organism-based; settings: in vivo
# Method in brief: (§4)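 Male mice, 3 animals, not fasted, given an IV bolus in 10% DMSO, 50% propylene glycol/ethanol (4:1) and 40% polyethylene glycol or water. Blood sampled into heparinised tubes at 0.17, 0.5, 1, 3, 5, 8, 12 and 24 h, stored frozen, precipitated with ice-cold acetonitrile. Measured by LC-MS/MS with internal standards against blood-matrix calibration standards.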
# Mus musculus [15] = assay: Volume of distribution in C57/BL6 mouse at 5 mg/kg, iv measured up to 24 hrs post dose by LC-MS/MS analysis; type: ADME, organism-based; settings: in vivo; method in brief: as §4
# Mus musculus [16] = assay: AUC (0 to infinity) in C57/BL6 mouse at 5 mg/kg, iv measured up to 24 hrs post dose by LC-MS/MS analysis; type: ADME, organism-based; set-up: dose 5 mg/kg, route intravenous, time infinity; settings: in vivo; method in brief: as §4
# Liver [17] = assay: Drug metabolism in BALB mouse liver microsomes assessed as cleavage of amide bound on RHS at 10 uM after 1 hr by LC-MS/MS analysis; type: ADME, microsome
# Method in brief: (§5)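 Incubation at 37 °C for 1 h with shaking in 100 mM phosphate buffer pH 7.4, 1 mg/ml microsomes, 5 mM MgCl2 and 1 mM NADPH. Ice-cold acetonitrile precipitation, filtration, then LC-MS/MS. Controls: unincubated sample, and samples lacking NADPH or lacking microsomes; propranolol 10 μM as positive control. Metabolites found by comparing T60 with T0 and no-NADPH chromatograms, with product ion spectra of [M+H]+ compared against parent and synthetic standards where available.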
# Liver [18] = assay: Drug metabolism in BALB mouse liver microsomes assessed as N-demethylation on LHS at 10 uM after 1 hr by LC-MS/MS analysis; type: ADME, microsome; method in brief: as §5
# [19] = tested on: Mycobacterium tuberculosis; assay: Antibacterial activity against Mycobacterium tuberculosis H37Rv grown in middlebrook 7H9 medium measured on day 7 and 14 by MABA assay; type: functional; settings: 168 h
# [20] = tested on: Mycobacterium tuberculosis; assay: Antibacterial activity against Mycobacterium tuberculosis […] SAWC1125 grown in middlebrook 7H9 medium measured on day 7 and 14 by MABA assay; type: functional; settings: 168 h
# Method in brief: (§6)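 Clinical M. tuberculosis strains tested by broth microdilution in 7H9 medium. On days 7 and 14, Alamar Blue added and plates reincubated 24 h at 37 °C. Colour read by eye (blue means no growth, pink means growth). MIC90 is the lowest concentration with no colour change.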
# [21] = tested on: Mycobacterium tuberculosis; assay: Antibacterial activity against Mycobacterium tuberculosis […] SAWC3933 grown in middlebrook 7H9 medium measured on day 7 and 14 by MABA assay; type: functional; settings: 168 h; method in brief: as §6
# [22] = tested on: Mycobacterium tuberculosis; assay: Antibacterial activity against Mycobacterium tuberculosis […] SAWC3385 grown in middlebrook 7H9 medium measured on day 7 and 14 by MABA assay; type: functional; settings: 168 h; method in brief: as §6
# [23] = tested on: Mycobacterium tuberculosis; assay: Antibacterial activity against Mycobacterium tuberculosis […] SAWC3200 grown in middlebrook 7H9 medium measured on day 7 and 14 by MABA assay; type: functional; settings: 168 h; method in brief: as §6
# [24] = tested on: Mycobacterium tuberculosis; assay: Antibacterial activity against Mycobacterium tuberculosis […] SAWC3388 grown in middlebrook 7H9 medium measured on day 7 and 14 by MABA assay; type: functional; settings: 168 h; method in brief: as §6
# [25] = tested on: Mycobacterium tuberculosis; assay: Antibacterial activity against Mycobacterium tuberculosis […] SAWC3906 grown in middlebrook 7H9 medium measured on day 7 and 14 by MABA assay; type: functional; settings: 168 h; method in brief: as §6
# [26] = tested on: Mycobacterium tuberculosis; assay: Antibacterial activity against wild type Mycobacterium tuberculosis H37Rv grown in GAST/Fe medium measured on day 14 post inoculation by broth microdilution method; type: functional; settings: 336 h; method in brief: as §1
Compound,MIC99 [1] [µM],MIC99 [2] [µM],IC50 (Vero) [µM],solubility kinetic at 2 h [3] [µM],"logD at 3 h, 100 µM [4]",Kinetic_solubility [5] [µM],Stability (Liver [6]) [%],Fu (Plasma) [%],Stability (Liver [7]) [%],Stability (Liver [8]) [%],betat1/2(app) (Mus musculus [9]) [h],Cmax (Mus musculus [10]) [nM],Tmax (Mus musculus [11]) [h],AUC (Mus musculus [12]) [µM·min],F (Mus musculus [13]) [%],betat1/2(app) (Mus musculus [14]) [h],Vd (Mus musculus [15]) [L/kg],AUC (Mus musculus [16]) [µM·min],Drug metabolism (Liver [17]),Drug metabolism (Liver [18]),further results
CN(Cc1ccc(C(F)(F)F)cc1)c1cc(C(=O)Nc2ccccc2)ncn1,5,5,258,5,5,< 5,87,0.11,55,60,8.7,2200,1,1334,28,4.6,4.3,1224,Metabolite_Detected,Metabolite_Detected,–
CN1CCN(c2ccc(NC(=O)c3cc(N(C)Cc4ccc(C(F)(F)F)cc4)ncn3)cc2)CC1,3.13,1.25,161,150,5,< 5,37,0.14,57,21,15.8,420,–,564,26,10.3,21.8,540,–,–,MIC90 [19]: 1.25 to 2.5 µM; MIC90 [20]: 2.5 to 5 µM; MIC90 [21]: 1.25 to 2.5 µM; MIC90 [22]: 1.25 µM; MIC90 [23]: 1.25 µM; MIC90 [24]: 1.25 to 2.5 µM; MIC90 [25]: 0.31 to 0.63 µM
CN(Cc1ccc(F)cc1)c1cc(C(=O)Nc2nncs2)ncn1,12.5,4.7,21.9,< 5,2,128,65,0.01,67,74,4.4,2580,1,1022,19,5.1,4.8,1329,Metabolite_Detected,Metabolite_Detected,MIC99 [26]: 5 µM; MIC90 [19]: 2.5 µM; MIC90 [20]: < 0.08 µM; MIC90 [21]: 0.625 µM; MIC90 [22]: < 0.08 µM; MIC90 [23]: < 0.08 µM; MIC90 [24]: 0.15 µM; MIC90 [25]: < 0.08 µM
